Like-named read-outs stand apart in the source and are kept apart here.
How the values were obtained:
[1] = cited from earlier work
Influence of oxidation = assay type: physicochemical; settings: H2O2 3%, 10% and 30%
In short: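 Test compound solutions (150 μg/mL) containing 3%, 10% or 30% H₂O₂ were incubated at 25 °C. Samples taken at 0, 2, 5, 10, 20 and 30 min were ice-quenched, diluted tenfold with methanol, filtered (0.22 µm) and quantified by isocratic C18 RP-HPLC (UV 396 nm). Rate constants were derived from plots of ln(Ct/C0) against time.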

Influence of irradiation = assay type: physicochemical; settings: solution under indirect daylight at room temperature, after 15 min
In short: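 A 150 μg/mL test compound solution was exposed to daylight at 25 °C, alongside a light-shielded control. Content was measured by C18 RP-HPLC using acetonitrile–phosphate buffer (35:65, pH 6.5) at 1 mL/min, 30 °C, with UV detection at 396 nm.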

[2] = assay type: physicochemical
In short: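 Test compound stock (0.75 mg/mL in N,N-dimethylformamide) was diluted to 150 μg/mL in phosphate buffers (pH 1.85–10.97, set at 25 °C). Solutions in glass tubes were held in a thermostat bath at 25, 37, 60, 80 or 100 °C. Aliquots were taken at 0–24 h, ice-quenched, diluted tenfold in methanol, filtered (0.22 µm) and run by C18 RP-HPLC (UV 396 nm). Half-life = ln2/k; activation parameters came from Arrhenius relationship.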

In the case of `CC(/C=C1\SC(=S)N(CC(=O)O)C1=O)=C\c1ccccc1` [epalrestat, 5-[(1Z,2E)− 2-methyl-3-phenylpropenylidene]-4-oxo-2-thioxo-3-thiazolidie acetic acid], the “behaviour of epalrestat powder on exposure to light” value [1] is given as “gradually fades in color and decomposes on exposure to light”, the “stability under oxidation conditions” value (Influence of oxidation) is given as “extremely unstable” and the “content of epalrestat relative to that protected from light” value (Influence of irradiation) is given as “a third”. The “pH of maximum stability” value ([2]; 25 °C, pH 1.85 to 10.97) was roughly 10.97, the half-life at 150 μg/mL ([2]; aqueous phosphate buffer, pH 1.85, half-time (t1/2), pH 1.85, 25 °C) was 43.3 h and the half-life at 150 μg/mL ([2]; aqueous phosphate buffer, pH 1.85, half-time (t1/2), pH 1.85, 37 °C) was 33.6 h. The half-life at 150 μg/mL ([2]; aqueous phosphate buffer, pH 1.85, half-time (t1/2), pH 1.85, 60 °C) was 29.6 h, the half-life at 150 μg/mL ([2]; aqueous phosphate buffer, pH 1.85, half-time (t1/2), pH 1.85, 80 °C) was 24.6 h and the half-life at 150 μg/mL ([2]; aqueous phosphate buffer, pH 1.85, half-time (t1/2), pH 1.85, 100 °C) was 10.6 h. It also gave a half-life at 150 μg/mL ([2]; aqueous phosphate buffer, pH 3.13, half-time (t1/2), pH 3.13, 25 °C) of 43.6 h, a half-life at 150 μg/mL ([2]; aqueous phosphate buffer, pH 3.13, half-time (t1/2), pH 3.13, 37 °C) of 35.7 h and a half-life at 150 μg/mL ([2]; aqueous phosphate buffer, pH 3.13, half-time (t1/2), pH 3.13, 60 °C) of 33.6 h. The half-life at 150 μg/mL ([2]; aqueous phosphate buffer, pH 3.13, half-time (t1/2), pH 3.13, 80 °C) was 23.3 h, the half-life at 150 μg/mL ([2]; aqueous phosphate buffer, pH 3.13, half-time (t1/2), pH 3.13, 100 °C) was 11.1 h and the half-life at 150 μg/mL ([2]; aqueous phosphate buffer, pH 5, half-time (t1/2), pH 5.00, 25 °C) was 116 h. For the same molecule, the half-life at 150 μg/mL ([2]; aqueous phosphate buffer, pH 5, half-time (t1/2), pH 5.00, 37 °C) was 60.3 h, the half-life at 150 μg/mL ([2]; aqueous phosphate buffer, pH 5, half-time (t1/2), pH 5.00, 60 °C) was 36.3 h and the half-life at 150 μg/mL ([2]; aqueous phosphate buffer, pH 5, half-time (t1/2), pH 5.00, 80 °C) was 22.9 h. For the same molecule, the half-life at 150 μg/mL ([2]; aqueous phosphate buffer, pH 5, half-time (t1/2), pH 5.00, 100 °C) was 9.67 h, the “△H^‡ (enthalpy of activation)” value ([2]; pH 1.85) was 2.806 kcal/mol and the “△S^‡ (entropy of activation)” value ([2]; pH 1.85) was −647.95 J/K/mol. The “Rate constant (k)” value ([2]; pH 1.85, 25 °C) was 0.0160 h⁻¹, the “Rate constant (k)” value ([2]; pH 1.85, 37 °C) was 0.0206 h⁻¹ and the “Rate constant (k)” value ([2]; pH 1.85, 60 °C) was 0.0234 h⁻¹. For the same molecule, the “Rate constant (k)” value ([2]; pH 1.85, 80 °C) was 0.0282 h⁻¹, the “Rate constant (k)” value ([2]; pH 1.85, 100 °C) was 0.0655 h⁻¹ and the “Ea (activation energy)” value ([2]; pH 1.85, Arrhenius plot 25–100 °C) was 3.468 kcal/mol. For the same molecule, the “△H^‡ (enthalpy of activation)” value ([2]; pH 3.13) was 2.885 kcal/mol, the “△S^‡ (entropy of activation)” value ([2]; pH 3.13) was −646.94 J/K/mol and the “Rate constant (k)” value ([2]; pH 3.13, 25 °C) was 0.0159 h⁻¹. For the same molecule, the “Rate constant (k)” value ([2]; pH 3.13, 37 °C) was 0.0194 h⁻¹, the “Rate constant (k)” value ([2]; pH 3.13, 60 °C) was 0.0206 h⁻¹ and the “Rate constant (k)” value ([2]; pH 3.13, 80 °C) was 0.0297 h⁻¹. The “Rate constant (k)” value ([2]; pH 3.13, 100 °C) was 0.0627 h⁻¹, the “Ea (activation energy)” value ([2]; pH 3.13, Arrhenius plot 25–100 °C) was 3.549 kcal/mol and the “△H^‡ (enthalpy of activation)” value ([2]; pH 5.00) was 6.03 kcal/mol. The “△S^‡ (entropy of activation)” value ([2]; pH 5.00) was −607.24 J/K/mol, the “Rate constant (k)” value ([2]; pH 5.00, 25 °C) was 0.0060 h⁻¹ and the “Rate constant (k)” value ([2]; pH 5.00, 37 °C) was 0.0115 h⁻¹. For the same molecule, the “Rate constant (k)” value ([2]; pH 5.00, 60 °C) was 0.0191 h⁻¹, the “Rate constant (k)” value ([2]; pH 5.00, 80 °C) was 0.0302 h⁻¹ and the “Rate constant (k)” value ([2]; pH 5.00, 100 °C) was 0.0717 h⁻¹. For the same molecule, the “Ea (activation energy)” value ([2]; pH 5.00, Arrhenius plot 25–100 °C) was 6.692 kcal/mol, the “△H^‡ (enthalpy of activation)” value ([2]; pH 7.10) was 6.217 kcal/mol and the “△S^‡ (entropy of activation)” value ([2]; pH 7.10) was −604.87 J/K/mol. For the same molecule, the “Rate constant (k)” value ([2]; pH 7.10, 25 °C) was 0.0043 h⁻¹, the “Rate constant (k)” value ([2]; pH 7.10, 37 °C) was 0.0153 h⁻¹ and the “Rate constant (k)” value ([2]; pH 7.10, 60 °C) was 0.0195 h⁻¹. For the same molecule, the “Rate constant (k)” value ([2]; pH 7.10, 80 °C) was 0.0280 h⁻¹, the “Rate constant (k)” value ([2]; pH 7.10, 100 °C) was 0.0695 h⁻¹ and the “Ea (activation energy)” value ([2]; pH 7.10, Arrhenius plot 25–100 °C) was 6.879 kcal/mol. For the same molecule, the “△H^‡ (enthalpy of activation)” value ([2]; pH 9.08) was 7.012 kcal/mol, the “△S^‡ (entropy of activation)” value ([2]; pH 9.08) was −594.83 J/K/mol and the “Rate constant (k)” value ([2]; pH 9.08, 25 °C) was 0.0033 h⁻¹. The “Rate constant (k)” value ([2]; pH 9.08, 37 °C) was 0.0122 h⁻¹, the “Rate constant (k)” value ([2]; pH 9.08, 60 °C) was 0.0194 h⁻¹ and the “Rate constant (k)” value ([2]; pH 9.08, 80 °C) was 0.0264 h⁻¹. For the same molecule, the “Rate constant (k)” value ([2]; pH 9.08, 100 °C) was 0.0690 h⁻¹, the “Ea (activation energy)” value ([2]; pH 9.08, Arrhenius plot 25–100 °C) was 7.674 kcal/mol and the “△H^‡ (enthalpy of activation)” value ([2]; pH 10.97) was 10.38 kcal/mol. For the same molecule, the “△S^‡ (entropy of activation)” value ([2]; pH 10.97) was −552.37 J/K/mol, the “Rate constant (k)” value ([2]; pH 10.97, 25 °C) was 0.0016 h⁻¹ and the “shelf-life (t0.9)” value ([2]; pH 10.97, 25 °C) was 65.88. For the same molecule, the “Rate constant (k)” value ([2]; pH 10.97, 37 °C) was 0.0036 h⁻¹, the “shelf-life (t0.9)” value ([2]; pH 10.97, 37 °C) was 29.28 and the “Rate constant (k)” value ([2]; pH 10.97, 60 °C) was 0.0140 h⁻¹. The “shelf-life (t0.9)” value ([2]; pH 10.97, 60 °C) was 7.53, the “Rate constant (k)” value ([2]; pH 10.97, 80 °C) was 0.0267 h⁻¹ and the “shelf-life (t0.9)” value ([2]; pH 10.97, 80 °C) was 3.95. For the same molecule, the “Rate constant (k)” value ([2]; pH 10.97, 100 °C) was 0.0724 h⁻¹, the “shelf-life (t0.9)” value ([2]; pH 10.97, 100 °C) was 1.46 and the “Ea (activation energy)” value ([2]; pH 10.97, Arrhenius plot 25–100 °C) was 11.04 kcal/mol. It also gave a half-life at 150 μg/mL ([2]; phosphate buffer, pH 7.1, half-time (t1/2), pH 7.10, 25 °C) of 161 h, a half-life at 150 μg/mL ([2]; phosphate buffer, pH 7.1, half-time (t1/2), pH 7.10, 37 °C) of 45.3 h and a half-life at 150 μg/mL ([2]; phosphate buffer, pH 7.1, half-time (t1/2), pH 7.10, 60 °C) of 35.5 h. It also gave a half-life at 150 μg/mL ([2]; phosphate buffer, pH 7.1, half-time (t1/2), pH 7.10, 80 °C) of 24.8 h, a half-life at 150 μg/mL ([2]; phosphate buffer, pH 7.1, half-time (t1/2), pH 7.10, 100 °C) of 9.97 h and a half-life at 150 μg/mL ([2]; phosphate buffer, pH 9.08, half-time (t1/2), pH 9.08, 25 °C) of 210 h. It also gave a half-life at 150 μg/mL ([2]; phosphate buffer, pH 9.08, half-time (t1/2), pH 9.08, 37 °C) of 56.8 h, a half-life at 150 μg/mL ([2]; phosphate buffer, pH 9.08, half-time (t1/2), pH 9.08, 60 °C) of 35.7 h and a half-life at 150 μg/mL ([2]; phosphate buffer, pH 9.08, half-time (t1/2), pH 9.08, 80 °C) of 26.2 h. It also gave a half-life at 150 μg/mL ([2]; phosphate buffer, pH 9.08, half-time (t1/2), pH 9.08, 100 °C) of 10 h, a half-life at 150 μg/mL ([2]; phosphate buffer, pH 10.97, half-time (t1/2), pH 10.97, 25 °C) of 433 h and a half-life at 150 μg/mL ([2]; phosphate buffer, pH 10.97, half-time (t1/2), pH 10.97, 37 °C) of 192 h. It also gave a half-life at 150 μg/mL ([2]; phosphate buffer, pH 10.97, half-time (t1/2), pH 10.97, 60 °C) of 49.5 h, a half-life at 150 μg/mL ([2]; phosphate buffer, pH 10.97, half-time (t1/2), pH 10.97, 80 °C) of 26 h and a half-life at 150 μg/mL ([2]; phosphate buffer, pH 10.97, half-time (t1/2), pH 10.97, 100 °C) of 9.57 h. The “reaction order of degradation” value ([2]; plot of ln(Ct/C0) against time, all degradation conditions) was “first-order”.

Source: paper PMC6931074 (Journal of Pharmaceutical Analysis, 2018)
